# Screening data: PubChem, Broad Institute
# Compounds with a hit are over-represented: about 2.9% of the library has one in this group of screens.
# GSIS activator: primary screen for activators of insulin secretion dependent on glucose, INS-1E cells, GLuc reporter luminescence. activation, % at 16.6 µM. hit rate 0.61% among 370,000. INS-1E GLuc reporter insulin secretion, 2-3 h;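 active means lowest replicate activation of at least 40%, so every replicate reaches that level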;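 further: 0% = median of neutral control wells and 100% = median of IBMX positive control wells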
# CDK5 inh: CDK5/p35 (human) kinase inhibition | Q00535+Q15078 | inhibition, % at 10 µM | Recombinant CDK5/p35, ADP-Glo luminescence, 60 min | hit rate 0.01% among 330,000;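 active means highest replicate inhibition of at least 50% and at least 75% of replicates reaching 50%; inconclusive means only one of the two criteria met; inactive means both criteria failed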;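 further: plate controls were DMSO neutral control for no effect and GW8510 at 10 µM for full effect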
# Target sequence (Q00535 whole entry, looked up): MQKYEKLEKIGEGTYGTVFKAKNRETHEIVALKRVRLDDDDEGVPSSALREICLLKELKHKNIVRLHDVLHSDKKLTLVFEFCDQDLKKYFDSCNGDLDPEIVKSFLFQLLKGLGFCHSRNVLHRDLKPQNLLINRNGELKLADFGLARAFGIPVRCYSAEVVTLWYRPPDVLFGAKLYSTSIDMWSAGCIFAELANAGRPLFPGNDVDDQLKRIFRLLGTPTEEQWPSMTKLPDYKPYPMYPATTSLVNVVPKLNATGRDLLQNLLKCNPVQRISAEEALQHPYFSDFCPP
# Target sequence (Q15078 whole entry, looked up): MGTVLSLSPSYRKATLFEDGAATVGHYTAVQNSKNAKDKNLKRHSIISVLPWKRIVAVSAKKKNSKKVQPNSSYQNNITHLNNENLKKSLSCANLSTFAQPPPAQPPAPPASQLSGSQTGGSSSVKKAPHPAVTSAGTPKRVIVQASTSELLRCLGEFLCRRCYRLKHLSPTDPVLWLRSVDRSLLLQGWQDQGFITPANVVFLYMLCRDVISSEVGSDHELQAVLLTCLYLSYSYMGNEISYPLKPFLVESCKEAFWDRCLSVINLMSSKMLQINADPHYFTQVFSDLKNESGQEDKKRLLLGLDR
# Cneo AK release: causes C. neoformans cell lysis; adenylate kinase release luminescence, 4 h; normalised: neutral wells 0, clomiphene wells 100; lysis activity, % at 15 µM; hit rate 0.2% among 360,000; AID 651654;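 active means mean lysis activity across replicates of at least 80%, whatever share of replicates individually reach that level; inactive means mean lysis activity below 80%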
#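 Material: C. neoformans cells | Amount: Yeast cell density of 5 × 10^6 cells/mL | Medium: Fresh YPD growth medium | Dosing: Single dose | Times: Static 4 h at 37 °C with compound, 1 h detection | Detection: AK luminescence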
# HIV Env fusion: inhibitors of HIV Env-mediated cell fusion. inhibition, % at 12.3 µM. HeLa-JRFL Env/CEM21 cell fusion, luciferase. hit rate 1.1% among 360,000. AID 651610;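 active means mean replicate inhibition score of at least 50 and every replicate individually at or above 50; inconclusive means only one of the two criteria met; inactive means mean below 50 and not all replicates reaching 50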;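 further: 0% = plate neutral controls and 100% = maraviroc near 300 nM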
# PAX8 inh HTS: PAX8 transcriptional activity inhibition. RMG-I TPO-luciferase reporter, SteadyGlo, 24 h. inhibition, % at 12.6 µM. hit rate 1.2% among 360,000. AID 652154;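 active means mean replicate inhibition at least 60% with every replicate also reaching 60%; inconclusive means only one of the two criteria is met; inactive means mean below 60% and not all replicates reaching 60%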;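 further: luciferase light reporting Pax8 driven TPO promoter activity; plate controls were median of neutral control wells for no effect and mitoxantrone controls for full effect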
# dFosB act: activators of mouse delta FosB homodimer; hit rate 0.99% among 340,000; purified delta FosB, TAMRA-CDK5 oligo fluorescence polarization; percent of positive-control signal above neutral wells; activation, % at 25 µM; P13346; AID 493131;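 active means mean activation above about 17%, with every replicate also reaching it, limit read from the data, passing the limit was not always enough; inconclusive means only one of the two conditions met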
# Active calls of the source: *; u = inconclusive; x = not tested or not shown; ! = not confirmed by another sample; [ ] = another dose, or the depositor's remark.
SMILES,GSIS activator,CDK5 inh,Cneo AK release,HIV Env fusion,PAX8 inh HTS,dFosB act
CC(C)NC(=O)N(C)C[C@H]1Oc2c(NC(=O)C3CCCCC3)cccc2C(=O)N([C@H](C)CO)C[C@H]1C,7,x,114*,-2[16.7 µM],4,x
O=c1ccc2c([nH]1)CCCCCCCCCC2,7,1,-1,56*,14,-7
COCCNC[C@H]1[C@H](c2ccccc2)[C@H](CO)N1c1nc(C)c(C)s1,10,x,-11,x,-4,x
CC1CN(S(=O)(=O)c2ccc(C(=O)O)cc2)CC(C)O1 (configuration not stated),9,-9,x,15,34,0
C[C@H]1CN([C@@H](C)CO)C(=O)c2cc(NC(=O)Nc3ccc(F)cc3)ccc2O[C@@H]1CN(C)S(C)(=O)=O,13,x,100*,14[16.7 µM],-8,x
CC1(Cc2ccccc2OC(F)(F)F)C(=O)Nc2ccc(-c3ccsc3)cc21 (configuration not stated),4,x,-2,71*,5,x
O=C(Cn1[nH]c(=O)c2ccccc2c1=O)OCC(=O)c1ccc(F)c(F)c1,x,0,2,x,-5,-7
COc1ccc(CN(C)C[C@H]2OCCCC[C@H](C)Oc3ccc(NC(=O)Nc4ccc(C(F)(F)F)cc4)cc3C(=O)N([C@H](C)CO)C[C@@H]2C)cc1,-12,x,0,u,83*,x
CO[C@@H]1CN(C)C(=O)c2cc(NS(=O)(=O)c3ccccc3C)ccc2OC[C@H](C)NC[C@H]1C,1,x,-1,x,x,x
CCN(CC(=O)NCc1cccs1)C(=O)CCOc1ccccc1,-10,-3,3,3,-6,-6
O=C(C[C@H]1CC[C@@H]2[C@H](COC[C@@H](O)CN2S(=O)(=O)c2ccccc2)O1)NCC1CCCCC1,x,x,-1,x,3,x
COc1ccccc1CN1C[C@@H](C)[C@H](OC)CN(C)C(=O)c2cc(NC(C)=O)ccc2OC[C@@H]1C,8,x,-2,-49[16.7 µM],-10,x
COc1ccc(CN2C[C@H](C)[C@@H](OC)CN(C)C(=O)c3cc(NC(=O)c4nc5ccccc5s4)ccc3OC[C@@H]2C)cc1,-12,x,-1,x,31,x
C[C@H](CO)N1C[C@H](C)[C@H](CN(C)S(=O)(=O)c2ccc(Cl)cc2)OCCCC[C@H](C)Oc2ccc(NS(=O)(=O)c3ccc(Cl)cc3)cc2C1=O,24,x,-12,-123[16.7 µM],81*,x
C=CCn1c(SCC(=O)Nc2sccc2C(N)=O)nc2sc(C)c(C)c2c1=O,x,1,1,58*,x,-5
COc1cc(-c2cnc3c(NC=O)cc(-c4ccc(S(C)(=O)=O)cc4)cn23)cc(OC)c1OC,11,x,-1,-22,62*,x
O=C(COC(=O)c1ccccc1NC(=O)c1ccccc1)c1cccc([N+](=O)[O-])c1,69*,0,x,11,6,-2
COc1cccc(/C=N/NC(=O)c2cc3cc([N+](=O)[O-])ccc3s2)c1O,11,0,10,-12,33,41*
C[C@@H]1CN([C@@H](C)CO)S(=O)(=O)c2ccc(C#Cc3ccccc3F)cc2O[C@H]1CN(C)CC1CC1,-7,x,1,6[16.7 µM],x,x
COc1ccc(S(=O)(=O)Nc2ccc3c(c2)C(=O)N([C@H](C)CO)C[C@H](C)[C@@H](CN(C)Cc2ccc(Cl)c(Cl)c2)OCCCC[C@@H](C)O3)cc1,-19,x,x,x,94*,x
O=C1C(=Cc2cccn2-c2ccc(O)cc2)C(=O)c2ccccc21,x,0,0,x,x,2
Cc1cc(Sc2ccc([N+](=O)[O-])cn2)ccc1Br,x,-1,x,5,-3,1
COc1ccc(NC(=O)c2c[nH]c(=O)n(-c3ccc(C)c(C)c3)c2=O)cc1OC,x,0,-2,-3,28,-20
Cc1cc(S(=O)(=O)c2ccc([N+](=O)[O-])cn2)ccc1Br,15,-1,x,-90,86*,0
Cc1onc(-c2ccccc2)c1C(=O)N/N=C/c1ccc(Br)cc1,-30,2,-1,56*,-2,-5
SMILES,GSIS activator,CDK5 inh,Cneo AK release,HIV Env fusion,PAX8 inh HTS,dFosB act
Cc1noc(C)c1NC(=O)Nc1ccc2c(c1)C(=O)N([C@H](C)CO)C[C@H](C)[C@@H](CN(C)Cc1ccncc1)OCCCC[C@@H](C)O2,18,x,0,-62[16.7 µM],-1,x
O=C(NCc1ccc2c(c1)OCO2)c1cccc(C(=O)NCc2ccc3c(c2)OCO3)c1,x,0,4,x,x,4
CC(C)(C)OC(=O)N1O[C@H]2C[C@@H]1[C@@H]1[C@@H]2N=NN1C12CC3CC(CC(C3)C1)C2,44*,-1,5,-3,-3,-10
O=[N+]([O-])c1cnc(Sc2ccncn2)s1,-5,-2,-4,-267,120*,-8
Cc1nc2c(c(=O)n1CCC1=CCCCC1)c1nc3ccccc3nc1n2/N=C/c1ccco1,-25,1,-2,x,x,-22
COC(=O)[C@]12CCCCC=C1N(Cc1ccco1)C(=O)[C@H](CC(=O)N1CCN(C(=O)c3ccco3)CC1)C2,-9,x,x,2,85*,x
COc1ccc(C(=O)Nc2ccc3c(c2)C(=O)N(C)C[C@H](OC)[C@H](C)CN[C@H](C)CO3)cc1,28,x,-1,5[16.7 µM],1,x
C[C@@H]1CN([C@@H](C)CO)C(=O)c2cc(NS(=O)(=O)c3cccs3)ccc2O[C@H]1CN(C)C,19,x,-3,x,1,x
Cc1[nH]n(-c2ccccc2)c(=O)c1C=Nc1cccc2cccnc12,-19,0,x,57*,u,-2
C[C@H](CO)N1C[C@H](C)[C@H](CN(C)C(=O)Nc2cccc3ccccc23)Oc2ccc(NC(=O)Nc3ccc(F)cc3)cc2C1=O,-11,x,0,x,6,x
COc1ccc(Cn2nnnc2C(c2cc3cc(C)cc(C)c3[nH]c2=O)N2CCOCC2)cc1 (configuration not stated),11,1,0,131*,x,-5
CCCOc1ccc(/C=N/NC(=O)CSCc2ccc([N+](=O)[O-])cc2)cc1OCC,1,1,-3,x,83*,-2
N#Cc1c(-c2ccncc2)cc(-c2ccc(F)cc2)nc1N,49*,2,-3,-5,-5,13
CC(=O)Nc1ccc(N2C(=O)c3cccc4c(O)ccc(c34)C2=O)cc1,-10,0,-1,10,3,-13
C[C@H](CO)N1C[C@H](C)[C@@H](CN(C)S(=O)(=O)c2cccs2)OCCCC[C@H](C)Oc2ccc(NS(=O)(=O)c3ccc(Cl)cc3)cc2C1=O,-19,x,0,13[16.7 µM],100*,x
CC1CC(C)C(=O)C(C(CC2CC(=O)NC(=O)C2)OC(=O)CC(=O)c2ccccc2)C1 (configuration not stated),x,1,-2,u,85*,-1
COc1cccc(-c2ccc(C3[C@@H]4CN(Cc5cccc(F)c5)C[C@H]3N4)cc2)c1 (some centres not stated),755*!,x,x,x,75*!,x
CC1CCN(S(=O)(=O)c2cn(CC(=O)Nc3cccc(C#N)c3)cn2)CC1,4,-1,15,-10,1,-1
CC(C)(C(=O)N1CCC1(C)C(=O)NS(=O)(=O)c1cccc(F)c1)c1ccccc1 (configuration not stated),x,x,-1,-7,-1,x
CN(Cc1nc2ccccc2c(=O)[nH]1)C(=O)c1ccc(S(=O)(=O)N(C)C)cc1,0,1,0,-60,x,1
COc1ccccc1C(=O)N/N=C(\C)CC(=O)Nc1ccc2c(c1)OCCO2,41*,0,-2,-4,35,-13
